This is an account of results in ChEMBL document CHEMBL4368880, “Synthesis and biological evaluation of 3-(1,3,4-oxadiazol-2-yl)-1,8-naphthyridin-4(1H)-ones as cisplatin sensitizers” (Medchemcomm, 2018).

In data set [1] the test system is HCT-116. Put plainly: Growth inhibition of human HCT116 cells at 10 uM after 24 hrs by MTT assay relative to control. It counts as functional. To be noted: HCT-116, 24 h, read-out: GI. The method in brief: (§1)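 Monolayers seeded 24 h before treatment, then exposed to compound, with DMEM or RPMI 1640 plus 10% FBS as growth medium. MTT (5 mg mL–1 stock) incubated 2–4 h at 37 °C, formazan dissolved in DMSO, and absorbance read at 570 nm. Growth inhibition reported as % of control.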

Data set [2] concerns HCT-116. Put plainly: Growth inhibition of human HCT116 cells at 2.5 uM after 24 hrs by MTT assay relative to control. It counts as functional. Conditions: HCT-116, 24 h, read-out: GI. The method in brief: as §1
(In general: Tetrazolium dyes change colour on reduction, which living cells bring about.)

Data set [3] deals with HCT-116. Put plainly: Growth inhibition of human HCT116 cells at 5 uM after 24 hrs by MTT assay relative to control. It counts as functional. To be noted: HCT-116, 24 h, read-out: GI. The method in brief:
as §1

Data set [4] concerns HCT-116. Put plainly: Potentiation of cisplatin-induced antiproliferative activity against human HCT116 cells assessed as cell growth inhibition at 2.5 uM preincubated for 24 hrs followed by 2.5 uM cisplatin addition and measured after 48 hrs by MTT assay (reference value: 26.98 +/-2.84%). Type of data set: functional. Conditions: read-out: GI.
A further data set concerns L02. Put plainly: Cytotoxicity against human LO2 cells assessed as reduction in cell growth at 5 to 10 uM after 24 hrs by MTT assay. Type of data set: cell-based. To be noted: l02, 24 h.
Data set [5] has as its system KB. Put plainly: Growth inhibition of human KB cells at 5 uM after 24 hrs by MTT assay relative to control. Conditions: read-out: GI. It counts as functional. The method in brief: as §1
Data set [6] deals with HeLa. Put plainly: Growth inhibition of human HeLa cells at 10 uM after 24 hrs by MTT assay relative to control. Type of data set: functional. To be noted: read-out: GI. Put shortly: as §1
Data set [7] has as its system MCF7. Put plainly: Growth inhibition of human MCF7 cells at 5 uM after 24 hrs by MTT assay relative to control. It counts as functional. Conditions: MCF7, 24 h, read-out: GI. The method in brief:
as §1

For data set [8], the system named is A549. Put plainly: Growth inhibition of human A549 cells at 10 uM after 24 hrs by MTT assay relative to control. It counts as functional. To be noted: A549, 24 h, read-out: GI. Put shortly:
as §1

In data set [9] the test system is MCF7. Put plainly: Growth inhibition of human MCF7 cells at 10 uM after 24 hrs by MTT assay relative to control. Type of data set: functional. Conditions: MCF7, 24 h, read-out: GI. Put shortly:
as §1

For data set [10], the system named is HepG2. Put plainly: Growth inhibition of human HepG2 cells at 10 uM after 24 hrs by MTT assay relative to control. Type of data set: functional. Conditions: HepG2, 24 h, read-out: GI. The method in brief:
as §1

Data set [11] concerns HepG2. Put plainly: Growth inhibition of human HepG2 cells at 5 uM after 24 hrs by MTT assay relative to control. Type of data set: functional. To be noted: HepG2, 24 h, read-out: GI. The method in brief:
as §1

The subject of data set [12] is KB. Put plainly: Growth inhibition of human KB cells at 10 uM after 24 hrs by MTT assay relative to control. Type of data set: functional. To be noted: read-out: GI. The method in brief:
as §1

Data set [13] deals with A549. Put plainly: Growth inhibition of human A549 cells at 5 uM after 24 hrs by MTT assay relative to control. Type of data set: functional. Conditions: A549, 24 h, read-out: GI. The method in brief:
as §1

Data set [14] concerns HeLa. Put plainly: Growth inhibition of human HeLa cells at 5 uM after 24 hrs by MTT assay relative to control. Conditions: read-out: GI. It counts as functional. The method in brief: as §1

For the compound `O=c1c(-c2nnc(-c3ccc(F)cc3)o2)c[nH]c2ncc(-c3ccncc3)cc12`, in the data set on HCT-116 [1], the inhibition of growth at 10 µM was 20.5%. The inhibition of growth at 2.5 µM stood at 7.54% in the data set on HCT-116 [2] and 19.6% in the data set with HCT-116 [4]. Besides, the inhibition of growth at 5 µM in the data set on HCT-116 [3] was determined as 10.9%. In addition, in the data set with L02, the Activity entry was “Non-Toxic”.
The corresponding values for `N#Cc1ccc(-c2cnc3[nH]cc(-c4nnc(-c5ccc(F)cc5)o4)c(=O)c3c2)cc1` are 18.9%, 10.2%, 25.6%, 12.6% and “Non-Toxic”.
`CS(=O)(=O)c1ccc(-c2cnc3[nH]cc(-c4nnc(-c5ccc(Cl)cc5)o4)c(=O)c3c2)cc1`: the inhibition of growth at 5 µM with KB [5] was found to be 2.15%; in the data set on MCF7 [7], 0.86%; with HepG2 [11], 11.2%; in the data set with HCT-116 [3], 16.4%; with A549 [13], 23.8%; with HeLa [14], 1.07%. For the same compound, the inhibition of growth at 10 µM in the data set with HCT-116 [1] amounted to 17%; in the data set on HeLa [6], 1.64%; with A549 [8], 26.8%; in the data set on MCF7 [9], 13.1%; in the data set on HepG2 [10] it was 11.6%; in the data set with KB [12], 9.3%. Besides, the inhibition of growth at 2.5 µM amounted to 2.06% in the data set with HCT-116 [2] and 24.9% with HCT-116 [4]. Also, the Activity entry with L02 is reported as “Non-Toxic”.
As to `CS(=O)(=O)c1ccc(-c2cnc3[nH]cc(-c4nnc(-c5ccc(F)cc5)o4)c(=O)c3c2)cc1`, the inhibition of growth at 5 µM with KB [5] is 2.55%; with MCF7 [7], 3.78%; in the data set on HepG2 [11] it was 9.45%; in the data set with HCT-116 [3], 14.9%; in the data set on A549 [13], 3.11%; in the data set on HeLa [14], 8.47%. In addition, the inhibition of growth at 10 µM in the data set on HCT-116 [1] was 18.6%; with HeLa [6], 15.7%; in the data set with A549 [8], 3.59%; in the data set on MCF7 [9], 8.1%; in the data set with HepG2 [10], 11.1%; in the data set on KB [12], 7.58%. Also, the figures for the inhibition of growth at 2.5 µM in the data set with HCT-116 [2] and in the data set on HCT-116 [4] were 10.7% and 39.5%, respectively. In the data set on L02, the Activity result is “Non-Toxic”.
In the case of `O=c1c(-c2nnc(-c3ccc(Cl)cc3)o2)c[nH]c2ncc(-c3ccccc3)cc12`, the inhibition of growth at 5 µM in the data set with KB [5] was determined as 2.15%; with MCF7 [7], 11.9%; in the data set on HepG2 [11] it was 5.1%; with HCT-116 [3] it was 12.3%; in the data set on A549 [13], 1.44%; in the data set on HeLa [14] it was 3.55%. In addition, the inhibition of growth at 10 µM is 21.6% in the data set with HCT-116 [1]; 31.3% with HeLa [6]; 9.77% in the data set on A549 [8]; 26.9% in the data set with MCF7 [9]; 14.9% with HepG2 [10]; 19.5% in the data set on KB [12]. Also, the inhibition of growth at 2.5 µM is 9.81% in the data set with HCT-116 [2] and 29.8% with HCT-116 [4]. For the same compound, the Activity entry in the data set on L02 is on record as “Non-Toxic”.
As for `CS(=O)(=O)c1ccc(-c2cnc3[nH]cc(-c4nnc(-c5ccncc5)o4)c(=O)c3c2)cc1`, the inhibition of growth at 5 µM in the data set on KB [5] is 2.16%; in the data set on MCF7 [7], 2.35%; in the data set with HepG2 [11], 3.49%; in the data set with HCT-116 [3] it was 5.61%; in the data set on A549 [13] it was 6.76%; with HeLa [14], 7.08%. Also, the inhibition of growth at 10 µM in the data set on HCT-116 [1] came out at 7.83%; with HeLa [6], 18.4%; with A549 [8], 12.1%; in the data set on MCF7 [9], 4.27%; in the data set on HepG2 [10], 6.65%; in the data set on KB [12], 3.02%. Also, the inhibition of growth at 2.5 µM was 2.64% with HCT-116 [2] and 29.2% in the data set on HCT-116 [4]. The Activity result with L02 is listed as “Non-Toxic”.
Regarding `CS(=O)(=O)c1ccc(-c2cnc3[nH]cc(-c4nnc(-c5cccnc5)o4)c(=O)c3c2)cc1`, the inhibition of growth at 10 µM in the data set on HCT-116 [1] is 14.7%. The inhibition of growth at 2.5 µM was 4.32% in the data set on HCT-116 [2] and 28.6% in the data set on HCT-116 [4]. In addition, the inhibition of growth at 5 µM in the data set with HCT-116 [3] stood at 9.26%. The Activity result in the data set with L02 is on record as “Non-Toxic”.
With `CS(=O)(=O)c1ccc(-c2cnc3[nH]cc(-c4nnc(-c5ccccc5)o4)c(=O)c3c2)cc1`, the inhibition of growth at 5 µM stood at 4.38% in the data set on KB [5]; 1.38% in the data set on MCF7 [7]; 5.46% with HepG2 [11]; 8.6% in the data set on HCT-116 [3]; 8.17% in the data set with A549 [13]; 8.58% with HeLa [14]. For the same compound, the inhibition of growth at 10 µM worked out at 15.7% in the data set on HCT-116 [1]; 17.5% with HeLa [6]; 9.51% in the data set with A549 [8]; 2.83% in the data set on MCF7 [9]; 6.98% in the data set on HepG2 [10]; 5.2% in the data set with KB [12]. For the same compound, the values for the inhibition of growth at 2.5 µM with HCT-116 [2] and in the data set on HCT-116 [4] were 0.53% and 27.2%, respectively. The Activity result in the data set with L02 is “Non-Toxic”.
Take `CS(=O)(=O)c1ccc(-c2cnc3[nH]cc(-c4nnc(-c5ccccn5)o4)c(=O)c3c2)cc1`: the inhibition of growth at 10 µM in the data set on HCT-116 [1] is 16.2%. The inhibition of growth at 2.5 µM in the data set on HCT-116 [2] is 5.37%; in the data set on HCT-116 [4], 34.3%. Besides, the inhibition of growth at 5 µM in the data set on HCT-116 [3] came out at 11.3%. Besides, the Activity result with L02 was “Non-Toxic”.
The corresponding values for `O=c1c(-c2nnc(-c3ccc(Cl)cc3)o2)c[nH]c2ncc(-c3cccnc3)cc12` are 11.8%, 10.4%, 20.1%, 15.9% and “Non-Toxic”.
Turning to `O=c1c(-c2nnc(-c3ccc(F)cc3)o2)c[nH]c2ncc(-c3cccnc3)cc12`, the inhibition of growth at 10 µM in the data set on HCT-116 [1] came to 19.7%. Moreover, the inhibition of growth at 2.5 µM in the data set on HCT-116 [2] came out at 9.87%; in the data set with HCT-116 [4] it was 20.1%. For the same compound, the inhibition of growth at 5 µM in the data set with HCT-116 [3] was determined as 11.1%. Further, the Activity entry in the data set on L02 is “Non-Toxic”.
In the case of `N#Cc1ccc(-c2cnc3[nH]cc(-c4nnc(-c5ccc(Cl)cc5)o4)c(=O)c3c2)cc1`, the inhibition of growth at 5 µM with KB [5] amounted to 7.35%; in the data set on MCF7 [7] it was 4.65%; in the data set on HepG2 [11], 11.5%; in the data set on HCT-116 [3], 17.9%; with A549 [13], 7.6%; with HeLa [14], 4.8%. Also, the inhibition of growth at 10 µM with HCT-116 [1] is 18.3%; with HeLa [6], 13.7%; in the data set on A549 [8] it was 12.5%; in the data set on MCF7 [9], 19.7%; in the data set with HepG2 [10], 12.7%; in the data set on KB [12], 9.73%. The inhibition of growth at 2.5 µM amounted to 13.7% with HCT-116 [2] and 35.4% in the data set on HCT-116 [4]. For the same compound, the Activity result with L02 was “Non-Toxic”.
